Sampled rows, rich in hits. Any-hit rate of the full collection: about 4.6%.
TAAR1 antag – human TAAR1 antagonism. Q96RJ0. CHO RD-HGA16 TAAR1, Fluo-8 calcium fluorescence, antagonist. inhibition, % at 3 µM. 1.5% of 360,000 active. AID 624466;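 active = inhibition above a per-plate cutoff, the mean inhibition of test compounds on that plate plus 3 SD, cut at about 49% in these data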
Target sequence (Q96RJ0 whole entry, looked up): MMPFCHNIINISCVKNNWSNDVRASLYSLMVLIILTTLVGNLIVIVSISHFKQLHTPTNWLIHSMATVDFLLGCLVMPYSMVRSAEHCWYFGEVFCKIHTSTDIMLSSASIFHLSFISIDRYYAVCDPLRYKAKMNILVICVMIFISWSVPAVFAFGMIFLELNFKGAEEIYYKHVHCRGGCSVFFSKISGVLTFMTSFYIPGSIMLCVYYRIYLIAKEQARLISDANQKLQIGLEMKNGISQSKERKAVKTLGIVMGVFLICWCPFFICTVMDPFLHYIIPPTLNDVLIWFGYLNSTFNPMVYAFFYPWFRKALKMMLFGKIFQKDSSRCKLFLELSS
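System: RD-HGA16 CHO cells with stable hTAAR1 and Gα16 | Probe or stimulus: EC80 β-phenethylamine stimulus | Dosing: 3 µM, single point | Times: Dye loading 75 min at 37 °C, then 30 min room temperature | Measured by: Fluo-8 calcium-sensitive fluorescence | Read-out basis: % inhibition of agonist calcium response | Replicates: n of 1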
OX1R antag-1 – OX1R (human) antagonism | inhibition, % at 6.6 µM | OX1R-expressing cells, FRET antagonist read-out | 1.8% of 330,000 active; in the data active = inhibition mostly above about 38%, no sharp cut-off; inactive = mostly below about 40%
CHO parental Ca – signal in parental CHO cells, OX1R antagonist counter-screen. 0.63% of 330,000 active. inhibition, % at 5.6 µM. parental CHO-K1, ATP-induced calcium, Fluo-8 fluorescence. AID 463079;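 active = inhibition above that plate's mean sample inhibition plus 3 SD, cut at about 26% in these data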
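material = parental CHO cells | also added = ATP as calcium-mobilizing challenge | dosing = single point at 5.6 µM | detection = intracellular calcium via Fluo-8 no-wash fluorescent dye | read-out = % inhibition | benchmarks = low control ATP plus DMSO, high control DMSO only | repeats = one well per compound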
TAAR1 ag – human TAAR1 agonism; Q96RJ0; CHO RD-HGA16 TAAR1, Fluo-8 calcium fluorescence; vehicle wells 0%, saturating PEA agonist 100%; activation, % at 3 µM; 0.99% of 360,000 active; AID 624467;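 active = activation above the mean activation of all test compounds in the run plus 3 SD, cut at about 38% in these data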
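Test system: RD-HGA16 (CHO) cells co-expressing Gα16 and hTAAR1; dosing: one-point dosing at 3 µM (nominal); timing: 17-24 h seeding, 75 min 37 °C dye, 30 min RT; signal: kinetic Fluo-8 calcium fluorescence; read-out basis: % activation relative to PEA EC100 response; controls: DMSO and PEA EC100; replicates: n 1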
OX1R antag-2 – antagonists of human orexin 1 receptor; 0.43% of 330,000 active; inhibition, % at 5 µM; CHO/OX1R cells, Fluo-8 calcium fluorescence, orexin A; O43613;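 active = inhibition above its plate's threshold, mean inhibition of all tested compounds on the plate plus 3 SD, cut at about 37% in these data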
GPR7 antagonist – blocks human GPR7 receptor signaling; GPR7-expressing cells, fluorescence antagonist assay; 1.1% of 290,000 active; AID 1861; P48145; inhibition, % at 4.4 µM; in the data active = inhibition above about 16%, passing the limit was not always enough;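 note: cells stimulated with the agonist NPW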
Target sequence (P48145 whole entry, looked up): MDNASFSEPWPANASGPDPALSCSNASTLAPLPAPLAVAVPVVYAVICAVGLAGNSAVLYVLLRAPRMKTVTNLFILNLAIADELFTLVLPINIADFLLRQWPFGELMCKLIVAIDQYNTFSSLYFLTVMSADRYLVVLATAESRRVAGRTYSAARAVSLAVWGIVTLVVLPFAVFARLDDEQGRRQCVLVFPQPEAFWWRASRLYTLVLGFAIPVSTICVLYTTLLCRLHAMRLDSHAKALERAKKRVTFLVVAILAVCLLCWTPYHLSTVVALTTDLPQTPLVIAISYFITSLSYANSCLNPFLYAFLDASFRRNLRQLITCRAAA
Numbers stand for hits; i = inactive; nt = not tested or not shown.

SMILES	TAAR1 antag	OX1R antag-1	CHO parental Ca	TAAR1 ag	OX1R antag-2	GPR7 antagonist
O=C(Cn1sc2ccccc2c1=O)Nc1ccc(Br)cc1	i	nt	nt	39	nt	nt
O=C(Nc1cccc(O)c1)c1ccc(NC(=O)c2cccs2)cc1	52	i	i	i	i	i
O=C(c1ccccc1NS(=O)(=O)c1ccc([N+](=O)[O-])cc1[N+](=O)[O-])N1O[C@@H]2C=C[C@H]1C2	i	46	i	i	i	nt
CCOc1[nH]n(-c2ccc(Cl)cc2)c(=O)c1C=Nc1ccc(Cl)cc1	i	i	38	i	i	i
CCOc1ccc(Cl)cc1-c1cc(C(=O)NC2CCCCC2)[nH]n1	i	nt	nt	i	nt	nt
CCOC(=O)CN1CCCc2nc(C)c(C)cc21	i	nt	nt	i	nt	nt
Clc1ccc(COn2c(-c3ccccc3)nc3ccccc32)cc1	i	54	i	i	i	i
CC(=O)NC(c1cc(Cl)c2ccccc2c1O)C(C)C (stereo unspecified)	i	40	i	i	i	nt
CC(=O)N1CCC(C(=O)N2c3ccccc3N=C(c3ccc(C(F)(F)F)cc3)C2C(=O)NC(C)(C)C)CC1 (stereo unspecified)	i	nt	nt	i	nt	nt
Cc1cc(OCc2ccc(C(=O)n3cccn3)o2)ccc1Cl	i	i	i	i	i	i
O=C(O)CCCC(=O)Nc1nc(-c2ccccc2)cs1	i	i	i	i	i	i
O=C(c1ccc(-c2ccc([N+](=O)[O-])cc2)o1)N1CCCCC1	i	i	i	i	i	i
CC1(C(=O)NS(=O)(=O)Cc2cccc(Cl)c2)CCN1C(=O)Cc1cccs1 (stereo unspecified)	i	nt	nt	i	nt	nt
COCc1cc(N2CCNC[C@H]2C)ccc1N1CCN(Cc2ccccc2)[C@@H](C)C1	i	nt	nt	i	nt	nt
CCN(CC)S(=O)(=O)c1cc(NC(=O)C2CCN(c3ncnc4sc(C)c(C)c34)CC2)ccc1Cl	65	i	i	i	i	nt
CCN=C1S/C(=C\c2ccc(N3CCOCC3)cc2C)C(=O)N1CC	i	i	i	i	i	i
O=C(C[C@@H]1CC[C@H](NC(=O)c2ccc3c(c2)OCO3)[C@@H](CO)O1)NCc1ccc(F)cc1	i	nt	nt	i	nt	nt
COc1ccc(-c2cnnc(N/N=C/c3ccc(O)c(O)c3)n2)cc1	i	75.3	i	i	i	i
Cn1c(=O)c2c(nc(NCc3ccco3)n2C/C=C/c2ccccc2)n(C)c1=O	i	i	38.7	i	46.9	nt
Cc1ccc(S(=O)(=O)C[C@@H]2OC3CCCCC3N2S(=O)(=O)c2ccc(C)cc2)cc1 (stereo partly specified)	i	nt	nt	i	nt	nt
CC(=O)NC(c1cccs1)c1cc(Cl)c2ccccc2c1O (stereo unspecified)	i	i	i	i	i	nt
COc1ccccc1C(=O)N/C(=C\c1cn(C)c2ccccc12)C(=O)N1CCCC1	i	49.9	i	i	i	i
CC1CCCC(NC(=O)c2cc(S(=O)(=O)N3CCCCC3)c[nH]2)C1C (stereo unspecified)	i	nt	nt	i	nt	nt
Cc1ccccc1OCC(=O)Nc1ccc(N2CCN(C(=O)c3ccco3)CC2)cc1	60	i	i	i	i	i
CCC(COC)Oc1cc(NCc2ccccc2)c2ncn(C(C)C)c2c1 (stereo unspecified)	i	35	i	i	i	nt
SMILES	TAAR1 antag	OX1R antag-1	CHO parental Ca	TAAR1 ag	OX1R antag-2	GPR7 antagonist
COc1ccc(NC(=O)c2cc(-c3cc(C)ccc3O)n[nH]2)cc1Cl	i	71.3	i	i	i	i
CCOC(=O)C1=C(C(=O)OCC)C2N(Cc3ccc(C#N)cc3)c3ccccc3[C@@]23C[C@@H](C(=O)OC)N(S(=O)(=O)c2ccccc2C)C3=N1 (stereo partly specified)	i	nt	nt	i	nt	nt
CC1=NN(c2ccccc2)C(=O)/C1=C\C=C1\N(C)c2ccccc2C1(C)C	i	i	i	54	50	i
O=C(NCc1cccc(Cl)c1)c1cc(COc2ccc3ncccc3c2)on1	i	i	67.1	i	41.7	i
Cc1ccc(-n2c(N)c(C(=O)Nc3c(C)n(C)n(-c4ccccc4)c3=O)c3nc4ccccc4nc32)cc1C	nt	i	38	nt	i	i
O=C1C(Cl)=C(Nc2ccc3cn[nH]c3c2)C(=O)c2ccccc21	62	54	64	i	59	41
Cc1cccc(C)c1NC(=O)C(c1cccc2ccccc12)n1c(=O)c(-c2cc3ccccc3[nH]2)nc2ccccc21 (stereo unspecified)	i	nt	nt	i	nt	nt
COc1ccc(S(=O)(=O)N2CCN(c3ccccn3)CC2)cc1[N+](=O)[O-]	i	i	i	i	i	i
Cc1ccc(S(=O)(=O)N2CCCc3nc(-c4ccc(F)cc4)ccc32)cc1	i	nt	nt	i	nt	nt
Cc1onc(-c2c(Cl)cccc2Cl)c1CO/N=C(\C#N)c1c(Cl)cccc1Cl	49.1	i	i	i	i	i
Nc1ccn([C@@H]2O[C@H](C(=O)N[C@H](Cc3ccccc3)C(=O)N3CCC(F)(F)CC3)[C@@H](O)[C@H]2O)c(=O)n1	i	nt	nt	i	nt	nt
Cn1cnnc1SCC(=O)Nc1ccc2nc(SCc3cccc4ccccc34)sc2c1	i	i	i	41.7	i	i
Cc1nn(CC(=O)Nc2ccccc2)c(=O)c2ccccc12	i	i	i	i	i	i
Cc1cc(C)nc(/N=C(\N)Nc2ccc(S(=O)(=O)O)cc2)n1	i	nt	nt	i	nt	i
c1ccc(C[C@H]2CNCCN2CCc2cccc3ccccc23)cc1	i	i	i	i	i	nt
Cc1ccc(CC(=O)NCCCn2ccnc2)cc1	i	i	i	i	i	i
O=C(Cc1coc2cc(O)ccc12)N1CCN(S(=O)(=O)c2ccc(Br)cc2)CC1	i	nt	nt	i	nt	nt
COC(=O)CCN1CCSCCS1(=O)=O	i	nt	nt	i	nt	nt
COc1ccc(NC(=O)CCNC(=O)c2ccc([N+](=O)[O-])cc2)cc1S(=O)(=O)N1CCCCC1	i	nt	nt	i	nt	nt
CCOc1ccc(N2C(=O)C3=C(C(c4ccc(Cl)cc4)=NCCN3)C2c2cccnc2)cc1 (stereo unspecified)	i	i	i	i	i	i
CCN1C(=O)c2cccc3c(N)ccc(c23)C1=O	i	i	46	136	58	i
O=C(NCc1ccccc1)C(c1cccs1)N(Cc1cccs1)C(=O)c1cnccn1 (stereo unspecified)	50	i	i	i	i	i
Cc1c(-c2ccc(O)cc2)nc2nc(-c3ccccc3)c(-c3ccccc3)nn12	nt	i	90	nt	99	i
C=CCn1c(SCc2ccc(C#N)cc2)nnc1-c1cccc(Cl)c1	i	i	i	i	i	i
O=C(C(=O)N1CCN(C(=O)Cc2ccccc2)CC1)c1cccc(C(F)(F)F)c1	i	nt	nt	i	nt	nt
COc1cccc(/C=N/Nc2snc(SC)c2C#N)c1	i	67	i	42	i	i
CC(C)(C)[C@H]1COC(=O)[C@H](NC(=O)OCC2c3ccccc3-c3ccccc32)C/C=C\C[C@@H](CC(=O)N(CCO)Cc2ccccc2)C(=O)N1	51	i	i	i	i	nt
COc1ccc2c(=O)c(-c3nc(C)cs3)coc2c1	i	i	i	i	i	i
COc1ccc(/C=N/NC(=O)c2cc3cc(OC)c(OC)cc3[nH]2)cc1	i	i	i	i	i	i
